HIF act: HIF pathway transcriptional activation | U2OS HRE-luciferase reporter, luminescence; normalized: DMSO 0%, desferrioxamine 100% | activation, % at 7.5 µM (by protocol) | 300,000 tested, 0.32% active;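 active = mean activation of at least 10% of the iron chelator positive control signal, with at least half of replicates also reaching 10%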
TAG inh: inhibitors of triacylglycerol accumulation. H9c2 cells, Nile Red lipid (TAG) fluorescence; cells loaded with 200 µM oleic acid. inhibition, % at 12.5 µM. 230,000 tested, 0.66% active. AID 651582;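 active = pattern-corrected inhibition of lipid staining of at least 50% with the nuclear-stain viability signal not falling by more than 50%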;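 note: 0% = DMSO wells and 100% = triacsin C control wells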
ABHD5-PLIN5 inh: ABHD5-PLIN5 protein interaction inhibition; Q00G26+Q8WTS1; Split G. princeps luciferase complementation, luminescence, 4 h; inhibition, % at 4 µM; 360,000 tested, 0.78% active; AID 602281;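 active = inhibition above the mean inhibition across every tested compound plus 3 SD, cut at about 22% in these data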;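 note: 0% = DMSO only wells and the 100% control is not disclosed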
Rad51 HR inh: Rad51 (human) homologous recombination inhibition. Q06609. hRad51 DNA strand exchange, fluorescence dequenching. inhibition, % at 10 µM. 200,000 tested, 0.085% active. AID 1385;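 active = inhibition above 40% at the single screening dose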;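 note: 0% = DMSO control wells and 100% = blanks with heterologous ssDNA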
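material = hRad51 filaments on single-stranded DNA | timing = filaments 15 min 37 °C, then compound 30 min | signal = FRET fluorescence dequenching, excitation 485 nm, emission 520 nm | benchmarks = control wells and blank wells on each plate | evaluation = percent inhibition relative to plate controls and blanks | compound = 10 µM final, single point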
Hsp70 activator: transcriptional activators of Hsp70 | 200,000 tested, 0.04% active | HeLa Hsp70 promoter luciferase reporter, luminescence; scaled: vehicle 0, proteasome-inhibitor control 100% | activation, % at 10 µM;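 active = activation above the mean across all tested compounds plus 3 SD, cutoff set per campaign, cut at about 5.5% in these data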;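 note: 100% = MG132 at 30 µM as the positive control and 0% = DMSO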
GAA850 FXN act: frataxin GAA850 promoter activation; AID 540364; HEK293 lucGAA850 FXN promoter luciferase reporter, 24 h; percent of 10 µM SAHA response; activation, % at 6 µM; 360,000 tested, 0.56% active;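 active = activation above the average of all compounds screened plus 3 SD, cutoff fixed separately per campaign, cut at about 7.5% in these data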;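 note: 0% = DMSO wells and 100% = 10 µM SAHA wells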
ABHD5 PLIN5 conf: ABHD5-PLIN5 interaction inhibition, confirmed | 2,200 tested, 67% active | biochemical ABHD5-PLIN5 interaction, luminescence | shares compounds with ABHD5-PLIN5 inh | inhibition, % at 4 µM; in the data active = inhibition above about 23%;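 note: 0% = DMSO vehicle wells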
HNF4 counter: counter-screen for ABHD5-PLIN5 inhibitors: HNF4 split-luciferase; shares compounds with ABHD5-PLIN5 inh; HNF4 dimerization, luminescence, biochemical; inhibition, % at 4 µM; 2,200 tested, 77% active;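 active = mean inhibition across replicate wells exceeding the computed hit threshold, cut at about 13% in these data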;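 note: light from luciferase halves that rejoin when HNF4 fusion proteins dimerize; 0% = DMSO only wells and the 100% control is not given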
Active calls of the source: *; / = not tested or not shown. In the library only some 1.9% were active in any assay of this set; here they are far more common.

SMILES | HIF act | TAG inh | ABHD5-PLIN5 inh | Rad51 HR inh | Hsp70 activator | GAA850 FXN act | ABHD5 PLIN5 conf | HNF4 counter
Clc1ccc(Cl)c(OCCCCNCc2ccccc2)c1 | 0.5 | -10.1 | 27.2* | -3.0 | -0.6 | 0.8 | 5.0 | 1.1
O=c1[nH]c2ccccc2nc1/C=C/c1ccccc1 | 3.5 | -7.9 | -3.4 | / | 0.6 | 3.4 | / | /
NC(=O)C1CCN(C(=O)COc2ccc(S(=O)(=O)NC3CCCC3)cc2)CC1 | -0.7 | / | -6.3 | / | / | 0.2 | / | /
O=C(Oc1ccc(Br)cc1C(=O)/C=C/c1ccccc1F)c1ccco1 | 0.9 | 3.8 | 73.0* | / | 0.1 | 5.5 | 99.3* | 93.1*
Cc1ccc(/C=C/C(=O)Nc2ccc(Oc3ccccc3)cc2)o1 | 2.6 | / | 24.2* | -5.7 | -0.2 | 4.7 | 10.1 | 39.0*
O=C(O)/C=C/C(=O)Nc1ccc(Oc2ccccc2)cc1 | 0.0 | 2.5 | 5.0 | -4.5 | / | -2.8 | / | /
Cc1cccn2c(=O)c(/C=C(\C#N)C(=O)NC3CCS(=O)(=O)C3)c(Oc3ccccc3Cl)nc12 (stereo unspecified) | 1.2 | / | 12.6 | / | / | 3.6 | / | /
CCN(CC)CCCNC(=O)CSc1c2c(nc3cc(Cl)ccc13)CCCC2 | 1.6 | 57.3 | 29.2* | -4.8 | -0.1 | 7.3 | 39.1* | 27.6*
CC(O)CNc1nc2sc3c(c2c(=O)n1CCc1ccccc1)CCCCC3 (stereo unspecified) | -0.1 | 24.9 | -10.4 | -6.9 | -0.4 | 6.7 | / | /
Clc1ccc(-c2nc3ccc(Cl)cn3c2Cc2cccc(Cl)c2)cc1 | / | / | -4.0 | / | / | / | / | /
CCOc1cc(/C=C\[N+](=O)[O-])ccc1OCC(=O)N1CCOCC1 | 1.8 | 42.4 | 29.0* | -1.1 | -0.1 | 3.2 | 69.6* | 69.9*
Cc1cc(NS(=O)(=O)c2ccc(NC(=O)/C=C/c3ccccc3)cc2)nc(C)n1 | / | 17.9 | 5.8 | / | / | 1.9 | / | /
CN(Cc1ccco1)S(=O)(=O)c1nnc(NC(=O)c2ccccc2Cl)s1 | 0.4 | / | 29.5* | / | / | 1.7 | 45.7* | 74.2*
CC(C(c1ccc2c(c1)OCO2)c1c(N)n(C)c(=O)n(C)c1=O)[N+](=O)[O-] (stereo unspecified) | -0.5 | 0.2 | 33.0* | / | / | 1.8 | 6.0 | 11.8
Cc1c(NS(=O)(=O)c2ccc(C(=O)NCc3ccccc3)cc2)c(=O)n(-c2ccccc2)n1C | -0.5 | 22.5 | 5.1 | 5.5 | -0.3 | 0.1 | / | /
CN(C)CCCNC(=O)C[C@H]1C[C@H](C(=O)N2CCOCC2)[C@@]2(CCC3CCCC3)c3[nH]c4cc(-c5ccco5)ccc4c3CCN2C1=O | / | 60.3* | 25.4* | / | / | 0.6 | 14.1 | 10.8
CCn1c2ccccc2c2cc(NC(=O)CSc3nnc(C4CC4)n3Cc3ccco3)ccc21 | 0.2 | 30.4 | 30.9* | -1.7 | -0.1 | -1.6 | 11.4 | 24.6*
Cc1cc(COc2ccccc2)oc1C(=O)O | 0.8 | -9.6 | 2.9 | / | / | 2.9 | / | /
COc1ccc(S(=O)(=O)N(CC(C)C)C2CCS(=O)(=O)C2)cc1OC (stereo unspecified) | 0.0 | 1.4 | -6.3 | / | / | 1.4 | / | /
COc1cc(N2CCCC2)c(OC)cc1/C=C(/C#N)c1cccc(F)c1 | 0.1 | / | -0.7 | -2.0 | 0.6 | -1.4 | / | /
Cc1cc2nc(-c3ccc(F)cc3)c(CC3CCCCC3)n2c(C)c1Br | / | / | -11.9 | / | / | / | / | /
O=c1[nH]c(/C=C/c2ccc([N+](=O)[O-])cc2)c([N+](=O)[O-])c(=O)[nH]1 | 0.9 | -0.2 | 49.8* | / | / | 1.6 | 84.6* | 79.2*
COc1cc(C=C(C(C)=O)C(C)=O)ccc1O | 0.1 | 3.8 | 11.4 | 0.0 | -0.6 | 1.1 | / | /
O=C(CN(C(=O)CCC(=O)Nc1nccs1)c1ccc(F)cc1)NCC1CCCO1 (stereo unspecified) | -0.2 | -0.3 | 2.5 | -6.7 | -0.4 | -0.5 | / | /
COc1cccc2sc(N(CCN(C)C)C(=O)/C=C/c3cccs3)nc12 | / | 26.8 | 19.8 | 4.8 | 0.4 | -0.4 | / | /
Cc1nn(C)cc1/C=N\NC(=O)c1csc2c1CCCC2 | 0.1 | 12.0 | 3.1 | / | / | 0.3 | / | /
